The values that follow come from ChEMBL document CHEMBL1140291, “Quinic acid derivatives as sialyl Lewis(x)-mimicking selectin inhibitors: design, synthesis, and crystal structure in complex with E-selectin” (J Med Chem, 2005).

Data set [1] can be described thus: Maximum concentration observed in rat ( 20 mg/kg iv ). It is filed as ADME, organism-based. Further details: dose 20 mg/kg, route intravenous. The following applies: in vivo. In outline: (§1)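 Single 20 mg/kg iv bolus (10 mg/mL in 50% DMSO/50% PEG400). Blood drawn at 5 min and 0.5, 0.75, 1, 2, 4, 7, 24 h, with saline replacing lost volume. Plasma precipitated with CH3CN and analysed by LC/MS. Linear trapezoid noncompartmental analysis.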

Data set [2] in a line: (§2) Anti-inflammatory activity as selectin-mediated rolling of human neutrophils on stimulated human umbilical vein endothelial cells. The following applies: endothelial cell. It is filed as functional, cell-based. In outline: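 Parallel plate flow chamber; human neutrophils rolled over confluent HUVEC monolayers activated with […] just before the run to raise surface P-selectin. Rolling cells counted by digital imaging/videotape, averaged over 10 fields on each of three monolayers per test article. Active compounds titrated for IC50. Glycyrrhizin trisodium salt as positive control.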

Data set [3] in a line: Clearance observed in rat ( 20 mg/kg iv ). The format is ADME, organism-based. Further details: dose 20 mg/kg, route intravenous. The conditions noted are these: in vivo. An outline of the steps: as §1
Data set [4] is described as follows: Area under curve in rat ( 20 mg/kg iv ). The format is ADME, organism-based. More on the design: dose 20 mg/kg, route intravenous. The following applies: in vivo. In outline: as §1
A further data set has as its target T1, P-selectin (Homo sapiens, UniProt P16109).
T1 sequence (P16109 whole entry): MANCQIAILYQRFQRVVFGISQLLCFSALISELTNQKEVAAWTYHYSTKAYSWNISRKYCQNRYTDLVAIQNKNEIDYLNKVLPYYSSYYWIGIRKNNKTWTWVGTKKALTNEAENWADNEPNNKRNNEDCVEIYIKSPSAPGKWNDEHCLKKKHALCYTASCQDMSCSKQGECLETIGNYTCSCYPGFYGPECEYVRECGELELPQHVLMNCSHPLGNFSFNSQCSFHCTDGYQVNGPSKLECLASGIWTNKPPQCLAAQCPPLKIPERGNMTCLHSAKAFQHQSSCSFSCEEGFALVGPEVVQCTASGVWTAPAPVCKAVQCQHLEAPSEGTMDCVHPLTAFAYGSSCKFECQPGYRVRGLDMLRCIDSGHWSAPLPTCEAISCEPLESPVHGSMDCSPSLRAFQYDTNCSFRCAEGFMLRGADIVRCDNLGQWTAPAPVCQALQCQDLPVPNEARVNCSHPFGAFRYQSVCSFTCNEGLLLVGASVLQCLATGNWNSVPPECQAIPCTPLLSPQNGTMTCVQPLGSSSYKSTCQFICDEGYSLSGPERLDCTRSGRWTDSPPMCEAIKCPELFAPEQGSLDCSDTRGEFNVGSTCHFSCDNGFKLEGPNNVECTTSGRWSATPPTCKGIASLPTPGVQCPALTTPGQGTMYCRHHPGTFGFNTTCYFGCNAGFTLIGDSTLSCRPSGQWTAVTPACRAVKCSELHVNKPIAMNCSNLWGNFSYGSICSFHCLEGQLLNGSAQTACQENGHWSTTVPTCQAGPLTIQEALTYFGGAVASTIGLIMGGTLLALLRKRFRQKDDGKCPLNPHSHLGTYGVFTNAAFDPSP
Nature of the data set: Inhibitory concentration against selectin P in Biacore assay. An outline of the steps: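 SPR at 25 °C. Biotinylated monomeric truncated human PSGL-1 (19ek) was immobilised on a streptavidin chip. Compounds were preincubated 1 h with 500 nM monomeric P-selectin (P-LE) in HEPES/NaCl/1 mM CaCl2/MgCl2/0.05% P40/10% DMSO, then injected at 0–6 mM in duplicate, at least two runs. IC50 was extrapolated from the RU vs concentration plot after blank and reference subtraction.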
A general note: In SPR one partner is held on a chip, and binding of the other changes the refractive index at the surface.

Data set [5] is described as follows: as §2. It is filed as functional, cell-based. The following applies: endothelial cell. In outline: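 Parallel plate flow chamber; human neutrophils rolled over confluent HUVEC monolayers activated with […] just before the run to raise surface P-selectin. Rolling cells counted by digital imaging/videotape, averaged over 10 fields on each of three monolayers per test article. Glycyrrhizin trisodium salt as positive control.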
The source holds these as a separate data set.

Where only a bound is given, the exact number is not on record here.

As for `O=C(O)[C@]1(OCc2ccc(-c3ccccc3C(F)(F)F)cc2)C[C@@H](O)[C@@H](O)[C@H](O)C1`, the highest level in data set [1] (Cmax) was 212 µM. Besides, the IC50 was 625 µM in data set [2] and 10000 µM against P-selectin. In addition, the clearance in data set [3] is 4 mL/min/kg. For the same molecule, the AUC in data set [4] was 219 µM·h.

On to `O=C(O)[C@]1(OCc2ccccc2-c2cccc3c2Sc2ccccc2S3)C[C@@H](O)[C@@H](O)[C@H](O)C1`, for which the figures for the IC50 (in data set [5]; against P-selectin) were 1000 µM and at most 2 µM, respectively.

As usually defined, the Cmax is the highest concentration seen after dosing. By IC50 is commonly meant the concentration that gives 50% inhibition. A high value points to lower potency. For orientation: clearance means the rate of elimination divided by the concentration. A low value points to inefficient removal. One may read the AUC as the area under the concentration-time curve, a measure of exposure. Low readings indicate low exposure, high ones high exposure.
